TLR4 MyD88 comp: inhibitors of human TLR4-MyD88 binding | HeLa CL3-4 TLR4/MyD88 BLA complementation, FRET ratio | O00206+Q99836 | inhibition, % at 8.4 µM | 0.18% of 200,000 active; in the data active = inhibition above about 25%;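 also: 0% = vehicle and 100% = reference inhibitor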
Target sequence (O00206 whole entry, looked up): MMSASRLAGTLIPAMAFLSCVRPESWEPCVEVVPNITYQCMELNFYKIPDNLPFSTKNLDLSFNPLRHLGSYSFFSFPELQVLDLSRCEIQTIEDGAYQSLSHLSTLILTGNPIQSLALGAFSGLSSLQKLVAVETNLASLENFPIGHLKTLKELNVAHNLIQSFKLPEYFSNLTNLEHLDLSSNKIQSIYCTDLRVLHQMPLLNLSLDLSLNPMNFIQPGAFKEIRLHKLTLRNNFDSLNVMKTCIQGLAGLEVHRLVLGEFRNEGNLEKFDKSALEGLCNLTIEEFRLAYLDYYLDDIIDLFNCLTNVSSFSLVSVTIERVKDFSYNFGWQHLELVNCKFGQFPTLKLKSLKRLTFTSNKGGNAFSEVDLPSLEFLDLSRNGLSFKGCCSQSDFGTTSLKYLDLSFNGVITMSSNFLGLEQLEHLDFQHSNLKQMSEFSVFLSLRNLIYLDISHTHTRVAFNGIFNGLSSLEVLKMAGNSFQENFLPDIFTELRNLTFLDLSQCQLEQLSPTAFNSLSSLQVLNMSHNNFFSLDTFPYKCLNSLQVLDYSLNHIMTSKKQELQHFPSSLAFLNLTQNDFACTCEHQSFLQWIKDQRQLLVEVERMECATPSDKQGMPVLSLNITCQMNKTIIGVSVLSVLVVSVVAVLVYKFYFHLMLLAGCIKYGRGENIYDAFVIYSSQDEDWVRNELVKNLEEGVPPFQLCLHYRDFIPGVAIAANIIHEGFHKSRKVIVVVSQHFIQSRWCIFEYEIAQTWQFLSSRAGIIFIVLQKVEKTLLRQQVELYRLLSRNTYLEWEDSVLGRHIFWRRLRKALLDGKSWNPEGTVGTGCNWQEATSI
Target sequence (Q99836 whole entry, looked up): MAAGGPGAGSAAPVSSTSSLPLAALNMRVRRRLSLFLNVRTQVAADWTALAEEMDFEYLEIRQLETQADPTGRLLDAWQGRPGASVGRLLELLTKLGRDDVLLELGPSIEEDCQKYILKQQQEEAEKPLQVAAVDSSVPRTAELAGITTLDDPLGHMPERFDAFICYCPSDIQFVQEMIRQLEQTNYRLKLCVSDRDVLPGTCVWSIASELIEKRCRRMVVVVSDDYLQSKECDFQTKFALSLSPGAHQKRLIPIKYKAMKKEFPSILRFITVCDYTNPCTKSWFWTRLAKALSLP
TLR9-MyD88 inh: blocks human TLR9 binding to MyD88; Q9NR96+Q99836; CHO BLA complementation TLR9-MyD88, CCF4 FRET ratio; inhibition, % at 4.98 µM; 0.21% of 340,000 active; AID 504734;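 active = inhibition above the mean over all tested compounds plus 3 SD, cut at about 21% in these data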;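 also: 0% = DMSO only wells and 100% = clavulanate BLA inhibitor control wells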
SR-BI HDL uptake: mouse SR-BI HDL lipid transfer inhibition; ldlA[mSR-BI] CHO cells, DiI-HDL uptake fluorescence, 3 h; Q61009; 0.96% of 320,000 active; inhibition, % at 12.5 µM;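 active = mean replicate inhibition of at least 70% and a set share of replicates each scoring 70 or more; inconclusive = meets just one of the two criteria; inactive = fails both criteria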;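 also: 0% = median of neutral control wells and 100% = median of positive control wells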
Lipid droplet: hepatic lipid droplet formation modulation; AID 1656; 0.4% of 240,000 active; AML12 mouse hepatocytes, oleate lipid droplets, BODIPY imaging; inhibition, % at 6.5 µM;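 active = lipid droplet intensity inhibited by at least 50%, with more than 500 cells counted; inconclusive = wells with under 300 cells, treated as cytotoxic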
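Assay system: AML12 mouse liver cells | Compound dosing: One dose, 6.5 µM compound | Read-out basis: Droplet intensity reduction, % inhibition | Measured by: Fluorescence imaging, 20x objective, two fields per well | Schedule: Overnight treatment with compound plus oleate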
SR-BI uptake up: SR-BI HDL lipid transfer activation. CHO ldlA[mSR-BI] cells, DiI-HDL uptake fluorescence, 3 h; 100 = double the neutral-control signal. activation, % at 12.5 µM. 0.096% of 320,000 active;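 active = mean replicate activation of at least 60% and every replicate at or above 60%; inconclusive = mean or all-replicate condition met, but not both; inactive = mean below 60% and not all replicates reaching 60%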;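 also: 0% = median plate neutral-control signal and 100% = twice that signal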
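Test system: SR-BI-overexpressing, LDLR-lacking CHO cells; Also added: labelled HDL, 10 µg/mL; Measured by: bottom-read cell fluorescence after medium removal, ex 550/em 595 nm; Timing: 3 h uptake period with compound, 37 °C; Buffer or medium: F12, 0.5% BSA, 25 mM HEPES; Doses: single compound concentration, delivered by pin transfer.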
NOD2-RIPK2 inh: NOD2-RIPK2 protein interaction inhibition; O43353; CHO BLA complementation NOD2-RIPK2, CCF4 ratio; inhibition, % at 4.98 µM; 0.38% of 360,000 active; AID 624267; in the data active = inhibition above about 21%;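 also: 0% = vehicle only and 100% = reference blocker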
Numbers without * were called inactive. Hits are enriched below; roughly 1.6% of the tested compounds scored in any of these assays.

Results for Fc1ccc(Nc2nc(-c3ccncc3)nc3ccccc23)cc1 ?
TLR4 MyD88 comp: 9.5; TLR9-MyD88 inh: 8.8; SR-BI HDL uptake: 77.9*; Lipid droplet: 39.6; SR-BI uptake up: -77.9; NOD2-RIPK2 inh: -8.0

Results for CC1=NN(c2nc(-c3ccc(C)cc3)cs2)C(=O)C1N=Nc1ccc2ccccc2c1 (stereo unspecified) ?
TLR4 MyD88 comp: 0.5; TLR9-MyD88 inh: 11.6; SR-BI HDL uptake: 7.8; Lipid droplet: 41.5; SR-BI uptake up: -7.8; NOD2-RIPK2 inh: 1.2

How did O=C(NCc1ccc(/C=c2\sc3n(c2=O)CCN=3)o1)C(=O)Nc1ccccc1 do in these assays?
TLR4 MyD88 comp: 5.7; Lipid droplet: 0.6

How did CCOC(=O)C1=C(CN2CCN(C(=O)c3ccco3)CC2)NC(=O)NC1c1ccc(Cl)cc1 (stereo unspecified) do in these assays?
TLR9-MyD88 inh: 6.8; SR-BI HDL uptake: 69.5; Lipid droplet: 9.9; SR-BI uptake up: -69.5; NOD2-RIPK2 inh: -5.3

What do the screens show for `CC[C@]12c3[nH]c4cc(CCC(=O)N(C)C)ccc4c3CCN1C(=O)[C@@H](CC(=O)NCCc1ccccn1)C[C@@H]2C(=O)N1CCN(C(=O)C2CC2)CC1`?
TLR9-MyD88 inh: -6.9; SR-BI HDL uptake: -3.3; SR-BI uptake up: 3.3; NOD2-RIPK2 inh: -12.8

Results for C=C1C(=O)C=C2CN(C(=O)c3ccccc3)[C@@](Cc3ccc(F)cc3)(C(=O)OC)[C@@H]12 ?
TLR4 MyD88 comp: -7.7; TLR9-MyD88 inh: 9.2; SR-BI HDL uptake: 41.7; Lipid droplet: inconclusive; SR-BI uptake up: -41.7; NOD2-RIPK2 inh: 48.2*

How did C/C(=N/Nc1ccc(C(=O)c2c(C)cc3ccccn23)cc1[N+](=O)[O-])c1ccc(O)cc1 do in these assays?
TLR9-MyD88 inh: 3.2; SR-BI HDL uptake: 100.8*; SR-BI uptake up: -100.8; NOD2-RIPK2 inh: -17.5

What do the screens show for `COc1ccccc1C(=O)NCCC(=O)N1CC(C)OC(C)C1` (stereo unspecified)?
TLR9-MyD88 inh: 0.3; SR-BI HDL uptake: 1.4; SR-BI uptake up: -1.4; NOD2-RIPK2 inh: -5.6

What do the screens show for `Cc1cccc(-c2cc3nc(-c4ccccc4)cc(N4CCC5(CC4)OCCO5)n3n2)c1`?
TLR4 MyD88 comp: -7.8; TLR9-MyD88 inh: -4.4; SR-BI HDL uptake: 82.6*; Lipid droplet: 0.7; SR-BI uptake up: -82.6; NOD2-RIPK2 inh: 5.6

Results for Cc1ccc(S(=O)(=O)Nc2ccc(Cl)cn2)cc1C ?
TLR9-MyD88 inh: -0.7; SR-BI HDL uptake: -14.2; Lipid droplet: 14.4; SR-BI uptake up: 14.2; NOD2-RIPK2 inh: 0.0

Results for CCOc1cc(N(CC)CC)ccc1/C=C(/C#N)c1nc2ccccc2[nH]1 ?
TLR4 MyD88 comp: 13.2; TLR9-MyD88 inh: 8.9; SR-BI HDL uptake: 108.8*; SR-BI uptake up: -108.8; NOD2-RIPK2 inh: 7.9

What do the screens show for `C=C(NC(=O)C(=C)NC(=O)c1csc(C2=NC3c4csc(n4)C4NC(=O)c5csc(n5)C(C(C)(O)C(C)O)NC(=O)C5CSC(=N5)/C(=C/C)NC(=O)C(C(C)O)NC(=O)c5csc(n5)C3(CC2)NC(=O)C(C)NC(=O)C(=C)NC(=O)C(=C)NC(=O)C(C(C)C)NC2C=Cc3c(C(C)O)cc(nc3C2O)C(=O)OC4C)n1)C(N)=O` (stereo unspecified)?
TLR9-MyD88 inh: 4.8; SR-BI HDL uptake: -143.3; SR-BI uptake up: 143.3*; NOD2-RIPK2 inh: -4.7

Results for CSc1nsc(/C=C/Nc2ccc(O)cc2C)c1C#N ?
TLR4 MyD88 comp: 2.1; TLR9-MyD88 inh: 7.7; SR-BI HDL uptake: 80.6*; Lipid droplet: 21.4; SR-BI uptake up: -80.6; NOD2-RIPK2 inh: -4.2

Results for COc1ccc(N2Cc3ccc(C(=O)N/N=C\c4ccc(O)cc4O)cc3C2)cc1 ?
Lipid droplet: -14.7

Results for COc1ccccc1/C=C(\NC(=O)c1ccc(OC)c(OC)c1)C(=O)Nc1cccc([N+](=O)[O-])c1 ?
TLR4 MyD88 comp: -9.6; TLR9-MyD88 inh: 1.1; SR-BI HDL uptake: 74.0*; Lipid droplet: -3.8; SR-BI uptake up: -74.0; NOD2-RIPK2 inh: -1.6

Results for COCCN(C(=O)Nc1ccc(OC)cc1OC)C1CCN(C(C)=O)CC1 ?
TLR4 MyD88 comp: 1.4; TLR9-MyD88 inh: 2.8; SR-BI HDL uptake: 79.6*; NOD2-RIPK2 inh: -3.0

What do the screens show for `O=[N+]([O-])c1cc([N+](=O)[O-])c2c(=Nc3ccccc3)n(-c3ccccc3)n(O)c2c1`?
TLR4 MyD88 comp: -2.4; TLR9-MyD88 inh: -11.1; SR-BI HDL uptake: 74.9*; Lipid droplet: 1.2; SR-BI uptake up: -74.9; NOD2-RIPK2 inh: -7.4

What do the screens show for `O=C(CCn1c(=O)oc2ccccc21)Nc1cccc(Br)c1`?
TLR9-MyD88 inh: 8.4; SR-BI HDL uptake: -17.9; Lipid droplet: 0.7; SR-BI uptake up: 17.9; NOD2-RIPK2 inh: 4.7

How did O=C(c1ccc(Br)cc1)c1cc([N+](=O)[O-])ccc1N1CCCCC1 do in these assays?
TLR4 MyD88 comp: 2.1; TLR9-MyD88 inh: -4.9; SR-BI HDL uptake: 87.8*; SR-BI uptake up: -87.8; NOD2-RIPK2 inh: 6.1

How did CCOC(=O)c1c(Nc2ccc(Cl)cc2)sc(/C=C2\C=Nc3ccccc32)c1O do in these assays?
TLR4 MyD88 comp: 6.9; TLR9-MyD88 inh: -4.4; SR-BI HDL uptake: 90.8*; Lipid droplet: -1.1; SR-BI uptake up: -90.8; NOD2-RIPK2 inh: -8.7

What do the screens show for `Cc1ccc2c(c1)COc1c3ccc(C(=O)NC(C)C)cc3nn1-2`?
TLR9-MyD88 inh: -0.3; SR-BI HDL uptake: 41.4; SR-BI uptake up: -41.4; NOD2-RIPK2 inh: -2.2

Results for O=C(Cn1nnc(-c2cccs2)n1)N1CCOCC1 ?
TLR4 MyD88 comp: 15.7; TLR9-MyD88 inh: 0.9; SR-BI HDL uptake: -68.4; Lipid droplet: -5.8; SR-BI uptake up: 68.4*; NOD2-RIPK2 inh: -9.1

Results for CCOc1ccccc1/C=N/NC(=O)Cc1csc(Nc2cccc(C(F)(F)F)c2)n1 ?
TLR4 MyD88 comp: -6.8; TLR9-MyD88 inh: 1.2; NOD2-RIPK2 inh: -7.8

What do the screens show for `CCN1CCN(Cc2ccc(NC(=O)c3ccc(C)c(NC(=O)c4nccn4C)c3)cc2C(F)(F)F)CC1`?
TLR9-MyD88 inh: -8.2; SR-BI HDL uptake: 20.3; Lipid droplet: 5.2; SR-BI uptake up: -20.3; NOD2-RIPK2 inh: -4.2

How did CCCCNc1c(-c2ccc(SC(C)CC)cc2)nc2cnccn12 (stereo unspecified) do in these assays?
TLR9-MyD88 inh: 53.8*; SR-BI HDL uptake: 66.2; SR-BI uptake up: -66.2; NOD2-RIPK2 inh: 69.0*

Results for CCOC(=O)N1CCC(NC(=O)c2ccc3c(c2)N(Cc2ccc(C)cc2)CCS3)CC1 ?
TLR4 MyD88 comp: -2.9; TLR9-MyD88 inh: -14.9; SR-BI HDL uptake: 66.0; Lipid droplet: 33.2; SR-BI uptake up: -66.0; NOD2-RIPK2 inh: -5.0

What do the screens show for `COc1cc(C(=O)Oc2ccc(/C=N/NC(=O)c3ccncc3)cc2)cc(OC)c1OC`?
TLR9-MyD88 inh: -15.6; SR-BI HDL uptake: 72.9*; Lipid droplet: 12.7; SR-BI uptake up: -72.9; NOD2-RIPK2 inh: 0.9

What do the screens show for `N#C/C(=C\C1=C(N2CCOCC2)C(=C\c2ccc(Cl)cc2)/CC1)C(=O)Nc1ccccc1F`?
TLR4 MyD88 comp: -2.1; TLR9-MyD88 inh: -11.2; SR-BI HDL uptake: 36.8; Lipid droplet: 25.6; SR-BI uptake up: -36.8; NOD2-RIPK2 inh: 9.3

Results for CC(C)N(C)Cc1cn(C)nc1-c1ccc(Oc2ccccc2)cc1 ?
TLR9-MyD88 inh: -13.6; SR-BI HDL uptake: -10.6; Lipid droplet: -10.0; SR-BI uptake up: 10.6; NOD2-RIPK2 inh: 0.4
